The results in this text go back to ChEMBL document CHEMBL1154718, “Carbamate analogues of fumagillin as potent, targeted inhibitors of methionine aminopeptidase-2” (J Med Chem, 2009).

Data set [1] deals with Methionine aminopeptidase 2 (Homo sapiens) (UniProt P50579). Put plainly: Inhibition of MetAP2 assessed as remaining enzyme activity at 200 nM after 8 hrs relative to untreated control. The method in brief:
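MetAP2 at 20 nM final was incubated with compound at 200 nM final in 1% glycerol, 20 mM HEPES, 100 mM KCl, 0.1 mM CoSO4. Triplicate samples were taken at 1, 2, 4 and 8 h, and residual activity was read with Met-AMC substrate. Result is percent activity remaining at 8 h.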

The subject of data set [2] is HUVEC. As to the kind of experiment: Antiproliferative activity against HUVEC after 72 hrs by MTT assay. The data set is classed as cell-based. As to conditions: Homo sapiens. The method in brief: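 HUVEC (passage 3-5) grown in endothelial growth medium at 37 C; 2000 cells/well seeded in triplicate. After attachment, fresh medium with compound for 72 h. MTT 0.25 mg/mL added for 2 h at 37 C, formazan dissolved in isopropanol, absorbance read at 570 nm. Value is concentration giving 50% growth inhibition.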
In general terms: Tetrazolium dyes change colour on reduction, which living cells bring about.

Data set [3] can be described thus: Antiproliferative activity against BAEC. As to conditions: Bos taurus. Format: functional, cell-based.
Data set [4] concerns Rattus norvegicus. As to the kind of experiment: CNS toxicity in rat assessed as incidence of seizures at 6 mg/kg, iv qd for 14 days. As to conditions: in vivo, 336 h.
In data set [5] the test system is Rattus norvegicus. Put plainly: CNS toxicity in rat assessed as incidence of seizures at 60 mg/kg, iv qd for 14 days. The note with it: in vivo, 336 h.

Methionine aminopeptidase 2 (Homo sapiens), sequence (P50579 2-478 limits assumed): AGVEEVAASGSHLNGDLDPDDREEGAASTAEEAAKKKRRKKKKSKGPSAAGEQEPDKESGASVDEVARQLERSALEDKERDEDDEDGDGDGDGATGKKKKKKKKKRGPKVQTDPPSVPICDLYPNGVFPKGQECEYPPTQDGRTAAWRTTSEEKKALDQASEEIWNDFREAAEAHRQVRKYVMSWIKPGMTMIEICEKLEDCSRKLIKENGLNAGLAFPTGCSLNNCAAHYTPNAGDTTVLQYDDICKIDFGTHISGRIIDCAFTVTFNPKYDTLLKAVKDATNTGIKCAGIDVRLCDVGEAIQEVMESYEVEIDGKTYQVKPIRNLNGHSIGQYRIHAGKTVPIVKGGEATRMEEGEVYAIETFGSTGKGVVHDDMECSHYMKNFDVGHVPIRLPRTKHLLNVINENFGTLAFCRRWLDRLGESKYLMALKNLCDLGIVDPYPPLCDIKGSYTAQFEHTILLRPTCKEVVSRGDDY

Usually IC50 stands for the midpoint of a concentration-inhibition curve. A higher IC50 goes with a need for much substance. For `CO[C@H]1[C@@H]([C@@]2(C)O[C@@H]2CC=C(C)C)[C@]2(CC[C@H]1OC(=O)NC(=O)CCl)CO2`, the Activity in data set [1] came out at 4%. Further, half-maximal inhibition in data set [2] (IC50) was put at 250 pM.

As to `CO[C@H]1C([C@@]2(C)O[C@@H]2CC=C(C)C)[C@]2(CC[C@H]1OC(=O)NCCC1CCCN1C)CO2` (single isomer, unassigned), in data set [1], the Activity was found to be 5.4%. In addition, in data set [2], the IC50 was 200 pM.

As to `CO[C@H]1C([C@@]2(C)O[C@@H]2CC=C(C)C)[C@]2(CC[C@H]1OC(=O)NC(C)C)CO2` (single isomer, unassigned), in data set [1], the Activity worked out at 3%. Besides, in data set [2], inhibition was half-maximal at 60 pM (IC50).

Turning to `COC(=O)[C@@H](NC(=O)O[C@@H]1CC[C@]2(CO2)[C@H]([C@@]2(C)O[C@@H]2CC=C(C)C)[C@@H]1OC)C(C)C`, the results for the IC50 in data set [2] and in data set [3] were 18 pM and 17 pM, respectively.

As to `CO[C@H]1C([C@@]2(C)O[C@@H]2CC=C(C)C)[C@]2(CC[C@H]1OC(=O)NCCN1CCCC1)CO2` (single isomer, unassigned), the Activity in data set [1] was 3.5%. The 50% inhibitory concentration (IC50) in data set [2] is 100 pM.

Take `CO[C@H]1C([C@@]2(C)O[C@@H]2CC=C(C)C)[C@]2(CC[C@H]1OC(=O)NCCC[N+](C)(C)C)CO2` (single isomer, unassigned): in data set [1], the Activity was 5.4%. This molecule also came in with an IC50 in data set [2] of more than 100000 pM.

Consider `CO[C@H]1[C@@H]([C@@]2(C)O[C@@H]2CC=C(C)C)[C@]2(CC[C@H]1OC(=O)N[C@@H](C(=O)NCCC1CCCN1C)C(C)C)CO2` (stereo partly specified), for which the Activity in data set [1] was determined as 4.5%. For the same molecule, half-maximal inhibition in data set [2] (IC50) was put at 600 pM.

As to `CO[C@H]1C([C@@]2(C)O[C@@H]2CC=C(C)C)[C@]2(CC[C@H]1OC(=O)N1CCC(C(=O)O)CC1)CO2` (single isomer, unassigned), the Activity in data set [1] was 8.3%. Also, the IC50 in data set [2] was determined as 1300 pM.

For `CO[C@H]1[C@@H]([C@@]2(C)O[C@@H]2CC=C(C)C)[C@]2(CC[C@H]1OC(=O)N[C@@H](C(=O)NN1CCOCC1)C(C)C)CO2`, the Activity in data set [1] amounted to 5.2%. This molecule also registered an IC50 in data set [2] of 1700 pM.

`CO[C@H]1C([C@@]2(C)O[C@@H]2CC=C(C)C)[C@]2(CC[C@H]1OC(=O)NC(C)(C)C)CO2` (single isomer, unassigned): the half-inhibitory concentration (IC50) in data set [2] stood at 1100 pM.

Turning to `COC(=O)[C@@H](CC(C)C)NC(=O)O[C@@H]1CC[C@]2(CO2)C([C@@]2(C)O[C@@H]2CC=C(C)C)[C@@H]1OC` (single isomer, unassigned), the 50% inhibitory concentration (IC50) is 38 pM in data set [2] and 118 pM in data set [3]. Also, the Activity entry in data set [4] and in data set [5] was “Toxic” each time.

With `CO[C@H]1C([C@@]2(C)O[C@@H]2CC=C(C)C)[C@]2(CC[C@H]1OC(=O)NC(C)(C)C(N)=O)CO2` (single isomer, unassigned), the Activity in data set [1] is 24%. The IC50 in data set [2] came to 1700 pM.

`CO[C@H]1C([C@@]2(C)O[C@@H]2CC=C(C)C)[C@]2(CC[C@H]1OC(=O)NCCC1CCC[N+]1(C)C)CO2` (single isomer, unassigned): the Activity in data set [1] was 6.3%. The IC50 in data set [2] was more than 100000 pM.

Regarding `CO[C@H]1C([C@@]2(C)O[C@@H]2CC=C(C)C)[C@]2(CC[C@H]1OC(=O)NC1(C(N)=O)CCCC1)CO2` (single isomer, unassigned), in data set [1], the Activity was 13%. The half-inhibitory concentration (IC50) in data set [2] was 700 pM.

On to `COC(=O)[C@H](NC(=O)O[C@@H]1CC[C@]2(CO2)C([C@@]2(C)O[C@@H]2CC=C(C)C)[C@@H]1OC)c1ccccc1` (single isomer, unassigned), for which the results for the half-inhibitory concentration (IC50) in data set [2] and in data set [3] were 36 pM and 35 pM, respectively.

As for `CO[C@H]1C([C@@]2(C)O[C@@H]2CC=C(C)C)[C@]2(CC[C@H]1OC(=O)NN1CCOCC1)CO2` (single isomer, unassigned), the Activity in data set [1] came out at 5.7%. In data set [2], this molecule registered an IC50 of 700 pM.

For `COC(=O)[C@H](NC(=O)O[C@@H]1CC[C@]2(CO2)C([C@@]2(C)O[C@@H]2CC=C(C)C)[C@@H]1OC)C(C)C` (single isomer, unassigned), the IC50 was 40 pM in data set [2] and 48 pM in data set [3].

In the case of `CO[C@H]1C([C@@]2(C)O[C@@H]2CC=C(C)C)[C@]2(CC[C@H]1OC(=O)N[C@@H](C(=O)Nc1cccc(C(=O)O)c1)C(C)C)CO2` (single isomer, unassigned), the Activity in data set [1] was 4.3%. For the same molecule, the IC50 in data set [2] turned out to be 15000 pM.

Take `CO[C@H]1[C@@H]([C@@]2(C)O[C@@H]2CC=C(C)C)[C@]2(CC[C@H]1OC(=O)N[C@@H](C(=O)NCCN1CCCC1)C(C)C)CO2`: the Activity in data set [1] worked out at 2.6%. This molecule also had a concentration for half-maximal inhibition (IC50) in data set [2] of 600 pM.

For the molecule `CO[C@H]1[C@@H]([C@@]2(C)O[C@@H]2CC=C(C)C)[C@]2(CC[C@H]1OC(=O)N[C@@H](C(N)=O)C(C)C)CO2`, the Activity was 2.8% in data set [1], “Non-toxic” in data set [4] and “Non-toxic” in data set [5]. Moreover, the figures for the IC50 in data set [2] and in data set [3] were 95 pM and 46 pM, respectively.

With `CO[C@H]1C([C@@]2(C)O[C@@H]2CC=C(C)C)[C@]2(CC[C@H]1OC(=O)NCc1ccc(C(=O)O)cc1)CO2` (single isomer, unassigned), in data set [1], the Activity is 3.5%. In data set [2], the IC50 amounted to 700 pM.
